High-throughput results (PubChem BioAssay)
LEDGF integ inh – blockers of LEDGF/p75-dependent integrase strand transfer – biochemical, TR-FRET, high throughput, primary screen; TR-FRET IN-LEDGF/p75 DNA integration, Eu/Cy5; inhibition, % at 3.7 µM; 370,000 compounds, 0.64% hits; AID 743269, 2014; HIV-1 integrase (with human LEDGF/p75);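 active = inhibition above the screen-wide mean plus 3 SD, cut at about 13% in these data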;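 note: signal is the Cy5 over europium emission ratio at 671 and 618 nm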
MBD2 inh – inhibitors of MBD2 binding to methylated DNA, primary screen, biochemical, TR-FRET, DNA-binding domain, human; AID 686964, 2013; MBD2 binding to methylated oligonucleotide; inhibition, % at 4.4 µM; 370,000 compounds, 0.31% hits; Methyl-CpG-binding domain protein 2 (Homo sapiens), Q9UBB5; in the data active = inhibition above about 13%
UHRF1 MBD2 ctr – UHRF1 methylated DNA binding inhibitors, primary screen, counter-screen for MBD2 inhibitor project, biochemical, TR-FRET, human UHRF1, single concentration. inhibition, % at 4.4 µM. E3 ubiquitin-protein ligase UHRF1 (Homo sapiens), Q96T88. UHRF1 binding to methylated oligo. 370,000 compounds, 0.75% hits. AID 687016, 2013; in the data active = inhibition above about 21%;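 note: UHRF1 SRA domain binding a hemimethylated CpG hairpin DNA probe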
TDP2 inh – human TDP2 enzyme inhibitors, primary screen, biochemical, epi absorbance, recombinant enzyme; Tyrosyl-DNA phosphodiesterase 2 (Homo sapiens), O95551; T5PNP hydrolysis, p-nitrophenol absorbance 415 nm; inhibition, % at 12.8 µM; 370,000 compounds, 0.34% hits;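 active = inhibition above the mean of all tested compounds plus 3 SD, set per campaign, cut at about 25% in these data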
Target sequence (O95551 whole entry, looked up): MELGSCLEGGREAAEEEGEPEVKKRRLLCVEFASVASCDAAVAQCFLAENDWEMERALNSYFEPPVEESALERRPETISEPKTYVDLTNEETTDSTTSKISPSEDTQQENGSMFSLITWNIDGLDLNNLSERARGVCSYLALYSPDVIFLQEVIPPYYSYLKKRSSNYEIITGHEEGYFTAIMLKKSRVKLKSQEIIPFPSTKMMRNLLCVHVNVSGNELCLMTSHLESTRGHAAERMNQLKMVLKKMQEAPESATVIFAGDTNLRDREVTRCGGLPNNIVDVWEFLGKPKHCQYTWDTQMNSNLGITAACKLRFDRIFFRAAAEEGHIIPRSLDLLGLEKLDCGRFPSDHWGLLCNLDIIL
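Test system: human TDP2 enzyme; Input: 120 nM TDP2 per well; Buffer or medium: Mg2+-containing Tris-HCl buffer, pH 7.5; Reagent: 5 mM T5PNP; Dosing: 12.8 µM single point, 1% DMSO; Incubation: reaction 2 h, 37 °C; Detection: p-Nitrophenol epi absorbance; Read-out: % inhibition relative to enzyme-containing and enzyme-free wells; Replicates: single well per compound.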
TDP2 confirm – human TDP2 enzyme inhibitors, retest, confirmation, biochemical, epi absorbance, recombinant enzyme | shares compounds with TDP2 inh | absorbance read-out | inhibition, % at 12.8 µM | 1,100 compounds, 22% hits; in the data active = inhibition above about 25%
IN multimer act – HIV-1 IN multimer formation enhancers, counter-screen for LEDGF/p75 integration inhibitor project, biochemical, TR-FRET | TR-FRET HIV-1 integrase multimerization | AID 1053131, 2014 | activation, % at 7.7 µM | shares compounds with LEDGF integ inh | 2,000 compounds, 17% hits; in the data active = activation above about 8.9%
TR-FRET interf – TR-FRET optical interference artefacts, confirmation, artefact control for LEDGF/p75-dependent integration inhibitor project, biochemical, HIV-1 IN multimerization; TR-FRET optical interference counterscreen; inhibition, % at 7.7 µM; 2,000 tested, under 10 active; AID 1053135, 2014; shares compounds with LEDGF integ inh;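 active = inhibition above the mean over all tested compounds plus 3 SD, which no compound reached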
LEDGF integ conf – inhibitors of HIV-1 IN-LEDGF/p75 DNA integration, confirmation, biochemical, TR-FRET. shares compounds with LEDGF integ inh. inhibition, % at 3.7 µM. 2,000 compounds, 36% hits. TR-FRET LEDGF/p75-dependent HIV-1 integration; in the data active = inhibition above about 14%
A number is an active result; i = inactive; nt = not tested or not shown. In the library only some 1.6% were active in any assay of this set; here they are far more common.

SMILES | LEDGF integ inh | MBD2 inh | UHRF1 MBD2 ctr | TDP2 inh | TDP2 confirm | IN multimer act | TR-FRET interf | LEDGF integ conf
Cc1nnc(N/N=C/c2ccccc2O)n1N | 59 | i | i | 59 | 26 | i | i | i
CCc1nnc(N/N=C/c2c(F)cccc2Cl)n1N | 57 | i | i | 58 | i | i | i | i
CCNC(=S)NNC(=O)CSc1nnc(-c2ccccc2)n1-c1ccc(Cl)cc1 | i | i | i | i | nt | nt | nt | nt
COC(=O)C1=C(C)N(C)C(=NCC2CC2)NC1c1cccc(F)c1 (configuration not stated) | i | i | i | i | nt | nt | nt | nt
C=CCN1C(=O)[C@H](CC(=O)NCCCC)[C@@]2(C(=O)OCC)CCCC=C12 | i | i | i | i | nt | nt | nt | nt
CCc1sc(C(=O)NCc2ccco2)cc1C | i | i | i | i | nt | nt | nt | nt
CC1(C)C[C@H]2C3=CCC4[C@@]5(C)CC[C@H](O)[C@@](C)(CO)C5CC[C@@]4(C)[C@]3(C)C[C@@H](O)[C@@]2(CO)[C@@H](O)[C@@H]1O (some centres not stated) | i | i | i | i | nt | nt | nt | nt
Cc1nnc(N/N=C/c2c(Cl)cccc2Cl)n1N | 35 | i | i | 52 | i | i | i | i
CSc1ccc(/C=N\Nc2nncn2N)cc1 | 40 | i | i | 64 | i | i | i | i
COC(=O)[C@H]1C[C@]2(C(/C=C(\C)CCC=C(C)C)S(=O)(=O)c3ccccc3)c3ccccc3N[C@H]2N1 (some centres not stated) | i | i | i | i | nt | nt | nt | nt
COc1ccccc1C=NN=C(NN=Cc1ccccc1OC)NN=Cc1ccccc1OC | 32 | i | i | 59 | i | i | i | i
Cc1ccc(N(CC(=O)NC2CCCCC2)S(=O)(=O)c2c(C)noc2C)cc1 | 21 | i | i | 29 | i | i | i | i
O=c1cc(-c2ccc(Cl)c(Cl)c2)[nH][nH]1 | 15 | i | i | 57 | i | i | i | 14
CCc1nnc(N/N=C/c2cc(C)c(C)cc2C)n1N | 58 | i | i | 65 | i | i | i | i
CC(C)(C)c1ccc(/C=N/Nc2nncn2N)cc1 | 39 | i | i | 67 | i | i | i | i
CCOc1cc(/C=N/Nc2nnc(C)n2N)ccc1O | 66 | i | i | 48 | i | i | i | i
Cc1no[n+]([O-])c1COc1cccc(/C=N/Nc2nncn2N)c1 | 58 | i | i | 61 | i | i | i | i
C/C(=C\C(=O)c1cccnc1)Nc1ccc(O)cc1 | 17 | i | i | 27 | i | i | i | i
COc1ccc(-c2cc(=O)[nH][nH]2)cc1 | 15 | i | i | 61 | i | i | i | i
O=C(c1ccccc1C(F)(F)F)N1CCC(Oc2cccnc2)CC1 | i | i | i | i | nt | nt | nt | nt
COC1=CC(=O)c2nc(Cl)ccc2C1=O | 32 | i | i | 85 | 78 | i | i | 58
COc1ccc(-n2[nH]c(C)cc2=O)cc1 | 19 | i | i | 71 | 33 | i | i | i
C[C@H](CO)N1C[C@H](C)[C@@H](CN(C)C(=O)Nc2ccc(N3CCN(C)CC3)cc2)OCc2cn(nn2)CCCC1=O | i | i | i | i | nt | nt | nt | nt
O=C1CC(c2ccccc2)=NN1c1ccccc1 | 21 | i | i | 65 | i | i | i | i
CCN(CC)S(=O)(=O)c1cccc(C(=O)NN2Cc3ccccc3C2=N)c1 | i | i | i | i | nt | nt | nt | nt
S=C(Nc1ccc2nsnc2c1)N1CCCC1 | 32 | i | i | 67 | 45 | i | i | i
COc1ccc(CNC(=O)CSc2nc3nc(C)cc(C)n3n2)cc1 | i | i | i | i | nt | nt | nt | nt
O=C(NCc1ccco1)C1CCCN(S(=O)(=O)c2ccccc2[N+](=O)[O-])C1 (configuration not stated) | i | i | i | i | nt | nt | nt | nt
COC(=O)c1ccc2nc(-c3ccc(C)cc3)c(Cc3ccsc3)n2c1 | i | i | i | i | nt | nt | nt | nt
O=S(=O)(NCc1ccc(Cl)cc1)c1ccc(Br)cc1C1CC[C@@H](O)C1 (some centres not stated) | i | i | i | i | nt | nt | nt | nt
